Results on 8 compounds are retold here after ChEMBL document CHEMBL1155985, “Water-soluble phosphate prodrugs of pleuromutilin analogues with potent in vivo antibacterial activity against Gram-positive pathogens” (Bioorg Med Chem Lett, 2009).

Each structure is given as a SMILES string. Converted amounts (≈) assume the structure as drawn.

The subject of data set [1] is Rattus norvegicus. Description: Half life in Sprague-Dawley rat assessed as parent drug level at 30 mg/kg, iv. Type of data set: ADME, organism-based. More on the design: dose 30 mg/kg, route intravenous. Conditions: in vivo. The method, boiled down: (§1)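 Male Sprague-Dawley rats (n = 3) were dosed iv with the phosphate prodrug at 10, 30 or 100 mg/kg. Plasma levels of the parent drug were measured over time. Tmax, Cmax, AUC and elimination half-life were then derived from these levels.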

The test system of data set [2] is Rattus norvegicus. Kind of data set: Cmax in Sprague-Dawley rat assessed as parent drug level at 30 mg/kg, iv. Conditions: in vivo. More on the design: dose 30 mg/kg, route intravenous. The class given is ADME, organism-based. A digest of the protocol: as §1
Data set [3] has as its system Rattus norvegicus. Description: Half life in Sprague-Dawley rat assessed as parent drug level at 100 mg/kg, iv. The class given is ADME, organism-based. The arrangement: dose 100 mg/kg, route intravenous. Conditions: in vivo. The method, boiled down:
as §1

Data set [4] has as its system Staphylococcus aureus. Kind of data set: Antibacterial activity against methicillin-susceptible Staphylococcus aureus 232-51 infected in mouse dosed 1 hr and 4 hr after infection, iv. The class given is functional. Conditions: 232-51, iv. A digest of the protocol:
(§2)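 Lethal systemic S. aureus infection in mice, inoculated intraperitoneally; test agent given iv twice, at 1 h and 4 h post-infection. ED50 taken as the dose giving 50% mouse survival, reported with 95% confidence ranges.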

In data set [5] the test system is Rattus norvegicus. Description: Tmax in Sprague-Dawley rat assessed as parent drug level at 100 mg/kg, iv. Type of data set: ADME, organism-based. The arrangement: dose 100 mg/kg, route intravenous. Conditions: in vivo. A digest of the protocol:
as §1

Data set [6] in a line: Toxicity against iv dosed ICR mouse. The class given is organism-based. Conditions: in vivo. The method, boiled down:
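Acute toxicity after iv administration in SPF-level ICR mice (n = 50); LD50 determined.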

Data set [7] has as its system Rattus norvegicus. Kind of data set: Cmax in Sprague-Dawley rat assessed as parent drug level at 100 mg/kg, iv. Type of data set: ADME, organism-based. More on the design: dose 100 mg/kg, route intravenous. Conditions: in vivo. A digest of the protocol: as §1
For data set [8], the system named is Staphylococcus aureus. Kind of data set: Antibacterial activity against methicillin-resistant Staphylococcus aureus 236-29 infected in mouse dosed 1 hr and 4 hr after infection, iv. Type of data set: functional. Conditions: 236-29, iv. The method, boiled down: as §2
Data set [9] relates to Rattus norvegicus. Kind of data set: AUC (0 to infinity) in Sprague-Dawley rat assessed as parent drug level at 30 mg/kg, iv. The class given is ADME, organism-based, Plasma. The arrangement: time infinity, dose 30 mg/kg, route intravenous. Conditions: in vivo. A digest of the protocol:
as §1

Data set [10] is described as follows: Stability in buffer at pH 7.4 assessed as remaining compound at 10 mg/ml after 8 hrs. Conditions: read-out: Activity. The class given is physicochemical. The method, boiled down:
(§3)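 Compounds at 10 mg/mL in pH 7.4 buffer were kept at room temperature. Percent parent remaining was measured by UV/HPLC at 8 h and at 14 days.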

Data set [11] relates to Rattus norvegicus. Description: Tmax in Sprague-Dawley rat assessed as parent drug level at 30 mg/kg, iv. The class given is ADME, organism-based. More on the design: dose 30 mg/kg, route intravenous. Conditions: in vivo. A digest of the protocol: as §1
Data set [12] can be described thus: Aqueous solubility of the compound. The class given is physicochemical.
Data set [13] relates to Rattus norvegicus. Kind of data set: Tmax in Sprague-Dawley rat assessed as parent drug level at 10 mg/kg, iv. Type of data set: ADME, organism-based. Conditions: in vivo. The arrangement: dose 10 mg/kg, route intravenous. The method, boiled down: as §1
Data set [14] can be described thus: Stability in buffer at pH 7.4 assessed as remaining compound at 10 mg/ml after 14 days. Type of data set: physicochemical. Conditions: read-out: Activity. A digest of the protocol:
as §3

Data set [15] concerns Rattus norvegicus. Description: AUC (0 to infinity) in Sprague-Dawley rat assessed as parent drug level at 10 mg/kg, iv. Type of data set: ADME, organism-based, Plasma. More on the design: dose 10 mg/kg, route intravenous, time infinity. Conditions: in vivo. The method, boiled down:
as §1

Data set [16] relates to Rattus norvegicus. Kind of data set: Half life in Sprague-Dawley rat assessed as parent drug level at 10 mg/kg, iv. Conditions: in vivo. More on the design: dose 10 mg/kg, route intravenous. Type of data set: ADME, organism-based. The method, boiled down: as §1
The test system of data set [17] is Rattus norvegicus. Description: Cmax in Sprague-Dawley rat assessed as parent drug level at 10 mg/kg, iv. Type of data set: ADME, organism-based. The arrangement: dose 10 mg/kg, route intravenous. Conditions: in vivo. A digest of the protocol:
as §1

The test system of data set [18] is Rattus norvegicus. Kind of data set: AUC (0 to infinity) in Sprague-Dawley rat assessed as parent drug level at 100 mg/kg, iv. Conditions: in vivo. The class given is ADME, organism-based, Plasma. More on the design: dose 100 mg/kg, route intravenous, time infinity. The method, boiled down: as §1
The subject of data set [19] is Streptococcus pneumoniae. Kind of data set: Antibacterial activity against Streptococcus pneumoniae by agar dilution method. The class given is functional. A digest of the protocol:
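MIC was measured by agar dilution following NCCLS guidelines, with retapamulin and linezolid as positive controls.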
(In agar dilution the substance is mixed into plates at graded concentrations.)

The subject of data set [20] is Staphylococcus aureus. Kind of data set: Antibacterial activity against methicillin-susceptible Staphylococcus aureus by agar dilution method. The class given is functional. A digest of the protocol:
(§4)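 MICs by agar dilution following NCCLS guidance against resistant and susceptible Gram-positive strains; retapamulin and linezolid run as positive controls.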

The test system of data set [21] is Staphylococcus epidermidis. Description: Antibacterial activity against methicillin-susceptible Staphylococcus epidermidis by agar dilution method. The class given is functional. A digest of the protocol:
as §4

The subject of data set [22] is Staphylococcus aureus. Description: Antibacterial activity against methicillin-resistant Staphylococcus aureus by agar dilution method. The class given is functional. The method, boiled down:
as §4

For data set [23], the system named is Staphylococcus epidermidis. Description: Antibacterial activity against methicillin-resistant Staphylococcus epidermidis by agar dilution method. The class given is functional. A digest of the protocol:
as §4

[24] abbreviates: Staphylococcus aureus, read-out: MIC.

As a reminder, the Cmax is the maximum level reached in the sampled fluid or tissue. One may read the ED50 as the dose that gives a 50% effect, or the effect in half of the subjects. The low end stands for an effect at a small dose, the high end for a need for a large dose. What is called Tmax is the time at which the peak concentration occurs. As usually defined, the LD50 is the dose expected to kill half of the subjects tested. The low end stands for a more toxic substance, the high end for a less toxic substance. The term AUC denotes the area under the concentration-time curve, a measure of exposure. One may read the solubility as the dissolved amount per volume that the medium holds. The term MIC denotes the lowest concentration found to suppress growth.

Turning to `CC[C@]1(C)C[C@@H](OC(=O)NC(=O)c2ccc(OP(=O)([O-])[O-])cc2)[C@]2(C)[C@H](C)CC[C@]3(CCC(=O)[C@@H]32)[C@@H](C)[C@@H]1O.[Na+].[Na+]`, the results for the t1/2 in data set [1], in data set [3] and in [16] were 45 min, 37.8 min and 30.6 min, respectively. Besides, the Cmax in data set [2] is 11300 ng/mL; in [7] it was 67500 ng/mL; in data set [17], 3390 ng/mL. In addition, the median effective dose (ED50) in data set [4] was determined as 17.4 mg/kg; in data set [8] it was 20.9 mg/kg. The time of peak concentration (Tmax) in [5], in data set [11] and in data set [13] was 4.98 min each time. Also, in [6], the LD50 was 1010 mg/kg. Moreover, the AUC was found to be 5040 ng·h/mL in data set [9], 1290 ng·h/mL in data set [15] and 32600 ng·h/mL in data set [18]. In data set [10], the remaining at 8 h, 10 mg/ml is 100%. The same compound came in with a solubility in data set [12] of 96.8 mg/mL. For the same compound, the remaining at 336 h, 10 mg/ml in [14] is 99.6%.

Turning to `C=C[C@]1(C)C[C@@H](OC(=O)NC(=O)c2ccc(OC)cc2)[C@]2(C)[C@H](C)CC[C@]3(CCC(=O)[C@@H]32)[C@@H](C)[C@@H]1OP(=O)([O-])[O-].[Na+].[Na+]`, in [10], the remaining at 8 h, 10 mg/ml amounted to 100%. Moreover, the solubility in data set [12] was 57.6 mg/mL. Besides, the remaining at 336 h, 10 mg/ml in data set [14] worked out at 99.8%.

Consider `CC[C@]1(C)C[C@@H](OC(=O)NC(=O)c2ccc(O)cc2)[C@]2(C)[C@H](C)CC[C@]3(CCC(=O)[C@@H]32)[C@@H](C)[C@@H]1OP(=O)([O-])[O-].[Na+].[Na+]`, for which, in [10], the remaining at 8 h, 10 mg/ml was 100%. The solubility in [12] was determined as 52.3 mg/mL. In data set [14], the remaining at 336 h, 10 mg/ml came to 99.5%.

For the compound `C=C[C@]1(C)C[C@@H](OC(=O)NC(=O)c2ccc(OC)cc2)[C@]2(C)[C@H](C)CC[C@]3(CCC(=O)[C@@H]32)[C@@H](C)[C@@H]1O`, the minimum inhibitory concentration (MIC) in data set [19] is 0.125 µg/mL (≈ 0.251 µM); in data set [20] (setting [24]), 0.0625 µg/mL (≈ 0.126 µM); in data set [21], 0.0625 µg/mL (≈ 0.126 µM); in [22], 0.0625 µg/mL (≈ 0.126 µM); in data set [23], 0.0625 µg/mL (≈ 0.126 µM).

As to `C=C[C@]1(C)C[C@@H](OC(=O)NC(=O)c2ccc(O)cc2)[C@]2(C)[C@H](C)CC[C@]3(CCC(=O)[C@@H]32)[C@@H](C)[C@@H]1O`, the minimal inhibitory concentration (MIC) in [19] amounted to 0.25 µg/mL (≈ 0.517 µM); in data set [20] (setting [24]), 0.125 µg/mL (≈ 0.258 µM); in data set [21], 0.0625 µg/mL (≈ 0.129 µM); in data set [22] it was 0.125 µg/mL (≈ 0.258 µM); in data set [23], 0.125 µg/mL (≈ 0.258 µM).

Turning to `CC(=O)NC[C@H]1CN(c2ccc(N3CCOCC3)c(F)c2)C(=O)O1` [LINEZOLID], the minimal inhibitory concentration (MIC) stood at 0.5 µg/mL (≈ 1.48 µM) in data set [20], 0.5 µg/mL (≈ 1.48 µM) in data set [21], 1 µg/mL (≈ 2.96 µM) in data set [22] and 1 µg/mL (≈ 2.96 µM) in data set [23].

For `C=C[C@]1(C)C[C@@H](OC(=O)CS[C@@H]2C[C@H]3CC[C@@H](C2)N3C)[C@]2(C)[C@H](C)CC[C@]3(CCC(=O)[C@H]32)[C@@H](C)[C@@H]1O` [RETAPAMULIN], the MIC in [19], in [20] (setting [24]), in data set [21], in data set [22] and in data set [23] was 0.031 µg/mL (≈ 0.0599 µM) each time.

Regarding `CN[C@H](CC(C)C)C(=O)N[C@H]1C(=O)N[C@@H](CC(N)=O)C(=O)N[C@H]2C(=O)N[C@H]3C(=O)N[C@H](C(=O)N[C@H](C(=O)O)c4cc(O)cc(O)c4-c4cc3ccc4O)[C@H](O)c3ccc(c(Cl)c3)Oc3cc2cc(c3O[C@@H]2O[C@H](CO)[C@@H](O)[C@H](O)[C@H]2O[C@H]2C[C@](C)(N)[C@H](O)[C@H](C)O2)Oc2ccc(cc2Cl)[C@H]1O` [VANCOMYCIN], the figures for the ED50 in data set [4] and in data set [8] were 13.5 mg/kg and 15.8 mg/kg, respectively.
